For six compounds, MIC and hemolysis results are on record in ChEMBL document CHEMBL5380865, “Linearization of the Brevicidine and Laterocidine Lipopeptides Yields Analogues That Retain Full Antibacterial Activity” (J Med Chem, 2023).

By MIC is commonly meant the least concentration at which growth counts as inhibited.

Series [1] relates to Escherichia coli. The series is described as follows: Antibacterial activity Escherichia coli ATCC 25922 assessed as inhibition of visible bacterial growth incubated for 18 hrs by microbroth dilution assay. Type of series: functional. In a few lines: (§1)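 CLSI broth microdilution. Strains streaked from glycerol stocks onto blood agar (16 h, 37 °C); single colonies grown in TSB at 37 °C, 220 rpm, to OD600 about 0.5. Diluted in MHB to 2 × 10^5 CFU/mL and mixed 1:1 with compounds serially diluted in MHB from DMSO stocks (colistin from water stocks), polypropylene plates. Sealed, 18 h at 37 °C, 600 rpm. MIC taken as lowest concentration preventing visible growth, three technical replicates.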

For series [2], the system named is Klebsiella pneumoniae. The series is described as follows: Antibacterial activity Klebsiella pneumoniae ATCC 13883 assessed as inhibition of visible bacterial growth incubated for 18 hrs by microbroth dilution assay. Type of series: functional. In a few lines:
as §1

The test system of series [3] is Acinetobacter baumannii. The series is described as follows: Antibacterial activity Acinetobacter baumannii ATCC 17961 assessed as inhibition of visible bacterial growth incubated for 18 hrs by microbroth dilution assay. Format: functional. In a few lines:
as §1
(Broth dilution looks for growth in wells or tubes with falling amounts of substance.)

In series [4] the test system is Pseudomonas aeruginosa. The series is described as follows: Antibacterial activity Pseudomonas aeruginosa PAO1 assessed as inhibition of visible bacterial growth incubated for 18 hrs by microbroth dilution assay. Type of series: functional. In a few lines:
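CLSI broth microdilution. Colonies from blood agar (16 h, 37 °C) grown in TSB at 37 °C, 220 rpm, to OD600 about 0.5, then diluted in MHB to 2 × 10^5 CFU/mL. Added to DMSO-stock compounds serially diluted in MHB in polypropylene plates. Sealed, 18 h at 37 °C, 600 rpm. MIC = lowest concentration with no visible growth; three technical replicates.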

In series [5] the test system is Staphylococcus aureus. The series is described as follows: Antibacterial activity Staphylococcus aureus USA300 assessed as inhibition of visible bacterial growth incubated for 18 hrs by microbroth dilution assay. Type of series: functional. In a few lines: as §1
The test system of series [6] is Escherichia coli. The series is described as follows: Antibacterial activity Escherichia coli MCR-1 assessed as inhibition of visible bacterial growth incubated for 18 hrs by microbroth dilution assay. Format: functional. In a few lines: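 Colistin-resistant E. coli 25922 carrying MCR-1, grown from glycerol stock in kanamycin-supplemented TSB for 16 h at 37 °C, 220 rpm. Diluted 100-fold in kanamycin-supplemented TSB and grown to OD600 about 0.5, then diluted in MHB to 2 × 10^5 CFU/mL. Combined 1:1 with MHB serial dilutions of compounds. Sealed, 18 h at 37 °C, 600 rpm; lowest concentration without visible growth, triplicate technical replicates.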

A short description of series [7]: Hemolytic activity in sheep red blood cell assessed as hemolysis at 1 to 128 ug/ml incubated for 1 hrs relative to control. Type of series: toxicity, cell-based, Ovis aries, Erythrocyte. Particulars: sheep red blood cells (erythrocytes), at 1 to 128 µg/mL, dose 1-128 µg/ml, read-out: Activity. In a few lines: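 Defibrinated sheep erythrocytes washed five times in PBS with 0.002% Tween20 and normalized so the Triton control reads 2.5–3.0 at 415 nm. Mixed 1:1 with compound serial dilutions (128–1 μg/mL) and incubated 1 h at 37 °C, 500 rpm. Supernatant A415 is background-corrected with buffer and expressed as percent of 0.1% Triton X-100 (final). Run in triplicate.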

≈ marks a conversion by molar mass, not a printed value. *1 amine or outer side, *2 acyl side, *3 side chain or, on linkers, in order; H or OH if unused. Where a SMILES comes first, the peptide text is derived from it. [ ]: non-standard residue; d: D form. The star is where a group is joined. ξ: configuration not given here. X1 = C[C@@H](N=[N+]=[N-])[C@H](N[*:1])C(=O)[*:2]; Octanoyl(7-Me) = CC(C)CCCCCC(=O)*; Hexanoyl(4ξ-Me) = CCC(C)CCC(=O)*; dOrn = NCCC[C@@H](N)C(=O)O; Orn = NCCC[C@H](N)C(=O)O

On to `CCC(C)CCC(=O)N[C@H](CC(N)=O)C(=O)N[C@H](Cc1ccc(O)cc1)C(=O)N[C@H](Cc1c[nH]c2ccccc12)C(=O)N[C@H](CCCN)C(=O)N[C@@H](CCCN)C(=O)NCC(=O)N[C@H](CCCN)C(=O)N[C@@H](Cc1c[nH]c2ccccc12)C(=O)N[C@@H](CO)C(=O)N[C@H](C(=O)NCC(N)=O)[C@@H](C)CC` (some centres not stated) ({Hexanoyl(4ξ-Me)}-[dN][dY][dW][dOrn][Orn]G[dOrn]WSIG-NH2), for which the MIC in series [1] was 4 µg/mL (≈ 2.79 µM); in series [2], 4 µg/mL (≈ 2.79 µM); in series [3] it was 8 µg/mL (≈ 5.57 µM); in series [4] it was 2 µg/mL (≈ 1.39 µM); in series [5], over 32 µg/mL; in series [6] it was 8 µg/mL (≈ 5.57 µM).

Turning to `CCC(C)CCC(=O)N[C@H](CC(N)=O)C(=O)N[C@H](C)C(=O)N[C@H](Cc1c[nH]c2ccccc12)C(=O)N[C@H](CCCN)C(=O)N[C@@H](CCCN)C(=O)NCC(=O)N[C@H](CCCN)C(=O)N[C@@H](Cc1c[nH]c2ccccc12)C(=O)N[C@H](C(=O)N[C@H](C(=O)NCC(=O)N[C@@H](CO)C(N)=O)[C@@H](C)CC)[C@@H](C)O` (some centres not stated) ({Hexanoyl(4ξ-Me)}-[dN][dA][dW][dOrn][Orn]G[dOrn]WTIGS-NH2), the MIC was over 32 µg/mL in series [1]; over 32 µg/mL in series [2]; over 32 µg/mL in series [3]; 16 µg/mL (≈ 11.1 µM) in series [4]; over 32 µg/mL in series [5]; over 32 µg/mL in series [6].

For `CCC(C)CCC(=O)N[C@H](CC(N)=O)C(=O)N[C@H](Cc1ccc(O)cc1)C(=O)N[C@H](Cc1c[nH]c2ccccc12)C(=O)N[C@H](CCCN)C(=O)N[C@@H](CCCN)C(=O)NCC(=O)N[C@H](CCCN)C(=O)N[C@@H](Cc1c[nH]c2ccccc12)C(=O)N[C@H](C(=O)N[C@H](C(=O)N[C@@H](C)C(=O)N[C@@H](CO)C(N)=O)[C@@H](C)CC)[C@@H](C)O` (some centres not stated) ({Hexanoyl(4ξ-Me)}-[dN][dY][dW][dOrn][Orn]G[dOrn]WTIAS-NH2), the MIC was 32 µg/mL (≈ 20.6 µM) in series [1]; over 32 µg/mL in series [2]; 32 µg/mL (≈ 20.6 µM) in series [3]; 16 µg/mL (≈ 10.3 µM) in series [4]; over 32 µg/mL in series [5]; 32 µg/mL (≈ 20.6 µM) in series [6].

As to `CCC(C)CCC(=O)N[C@H](CC(N)=O)C(=O)N[C@H](Cc1ccc(O)cc1)C(=O)N[C@H](Cc1c[nH]c2ccccc12)C(=O)N[C@H](CCCN)C(=O)N[C@@H](CCCN)C(=O)NCC(=O)N[C@H](CCCN)C(=O)N[C@@H](Cc1c[nH]c2ccccc12)C(=O)N[C@H](C(=O)N[C@H](C(=O)NCC(=O)N[C@@H](C)C(N)=O)[C@@H](C)CC)[C@@H](C)O` (some centres not stated) ({Hexanoyl(4ξ-Me)}-[dN][dY][dW][dOrn][Orn]G[dOrn]WTIGA-NH2), the MIC is 8 µg/mL (≈ 5.26 µM) in series [1]; 8 µg/mL (≈ 5.26 µM) in series [2]; 4 µg/mL (≈ 2.63 µM) in series [3]; 8 µg/mL (≈ 5.26 µM) in series [4]; over 32 µg/mL in series [5]; 8 µg/mL (≈ 5.26 µM) in series [6].

Regarding `CC[C@H](C)[C@H](NC(=O)[C@@H](NC(=O)[C@H](Cc1c[nH]c2ccccc12)NC(=O)[C@@H](CCCN)NC(=O)CNC(=O)[C@H](CCCN)NC(=O)[C@@H](CCCN)NC(=O)[C@@H](Cc1c[nH]c2ccccc12)NC(=O)[C@@H](Cc1ccc(O)cc1)NC(=O)[C@@H](CO)NC(=O)CCCCCC(C)C)[C@@H](C)N=[N+]=[N-])C(=O)N[C@@H](CC(N)=O)C(=O)NCC(=O)NCC(N)=O` ({Octanoyl(7-Me)}-[dS][dY][dW][dOrn][Orn]G[dOrn]W[X1]INGG-NH2), the minimum inhibitory concentration (MIC) in series [1] was 4 µg/mL (≈ 2.43 µM); in series [2], 4 µg/mL (≈ 2.43 µM); in series [3], 2 µg/mL (≈ 1.21 µM); in series [4], 4 µg/mL (≈ 2.43 µM); in series [5] it was over 32 µg/mL; in series [6], 4 µg/mL (≈ 2.43 µM). Moreover, the hemolysis at 1 h in series [7] was under 0.1%.

Turning to `CCC(C)CCC(=O)N[C@H](C)C(=O)N[C@H](Cc1ccc(O)cc1)C(=O)N[C@H](Cc1c[nH]c2ccccc12)C(=O)N[C@H](CCCN)C(=O)N[C@@H](CCCN)C(=O)NCC(=O)N[C@H](CCCN)C(=O)N[C@@H](Cc1c[nH]c2ccccc12)C(=O)N[C@H](C(=O)N[C@H](C(=O)NCC(=O)N[C@@H](CO)C(N)=O)[C@@H](C)CC)[C@@H](C)O` (some centres not stated) ({Hexanoyl(4ξ-Me)}-[dA][dY][dW][dOrn][Orn]G[dOrn]WTIGS-NH2), the MIC in series [1] was 16 µg/mL (≈ 10.7 µM); in series [2], 16 µg/mL (≈ 10.7 µM); in series [3], 8 µg/mL (≈ 5.36 µM); in series [4], 8 µg/mL (≈ 5.36 µM); in series [5], over 32 µg/mL; in series [6], 16 µg/mL (≈ 10.7 µM).
